From PubChem
Most compounds without a hit are left out; they make up all but 3% or so of the library.
SENP7 block = inhibitors of human SENP7 protease; inhibition, % at 5 µM; AID 434973; recombinant SENP7, Z-RLRGG-aminoluciferin luminescence, 40 min; Q9BQF6; actives 1.5% (n = 330,000);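 active means inhibition above about 50% at the single test dose, limit read from the data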
SENP8 block-1 = blocks the human protease SENP8 | Q96LD8 | purified SENP8, Z-RLRGG-aminoluciferin cleavage, luminescence | inhibition, % at 10 µM | actives 1.2% (n = 330,000) | AID 2540; in the data active means inhibition above about 50%
SENP8 block-2 = SENP8 (human) protease inhibition. inhibition, % at 20 µM. AID 602440. recombinant SENP8, Nedd8 substrate fluorescence. Q96LD8. actives 0.64% (n = 360,000); in the data active means inhibition mostly above about 40%, no sharp cut-off; inactive means mostly below about 27%
UBC13 polyUb = inhibitors of human UBC13 polyubiquitin chain formation. P61088. TR-FRET. inhibition, % at 20 µM. AID 485273. actives 0.47% (n = 330,000); in the data active means inhibition above about 45%, passing the limit was not always enough
Target sequence (P61088 whole entry, looked up): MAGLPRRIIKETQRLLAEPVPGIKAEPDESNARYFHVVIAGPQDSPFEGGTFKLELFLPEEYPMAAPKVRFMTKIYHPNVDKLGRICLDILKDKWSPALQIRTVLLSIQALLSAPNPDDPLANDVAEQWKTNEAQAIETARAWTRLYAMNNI
SENP6 inh = inhibitors of human SENP6 protease. actives 1.8% (n = 330,000). Recombinant SENP6 catalytic domain, aminoluciferin luminescence. inhibition, % at 10 µM. Q9GZR1;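 active means inhibition above about 50% at the single tested dose, limit read from the data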
Apaf-1 inh = inhibitors of human Apaf-1 apoptosome. O14727. reconstituted apoptosome caspase-3 activity, DEVD-Rh110 fluorescence. inhibition, % at 20 µM. actives 0.71% (n = 330,000); active means inhibition of at least 40% at 20 µM
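Material: biochemical Apaf-1 apoptosome reconstitution. Medium: Hepes buffer, pH 7.5. Also added: cytochrome c activation, bis-DEVD rhodamine 110 substrate. Timing: 30 min compound preincubation, 50 min activation, room temperature. Measured by: rhodamine 110 fluorescence at Ex 480/Em 540 nm.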
SENP8 confirm = confirmation of human SENP8 protease inhibitors; shares compounds with SENP7 block; Recombinant SENP8, Z-RLRGG-aminoluciferin luminescence, 60 min; inhibition, % at 12.5 µM; actives 40% (n = 6,200); AID 488912;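 active means mean inhibition across replicates above about 50%, limit read from the data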
SENP6 conf = human SENP6 inhibition, confirmed. AID 488915. actives 58% (n = 6,200). shares compounds with SENP7 block. recombinant SENP6, Z-RLRGG-aminoluciferin luminescence. inhibition, % at 12.5 µM
SENP7 confirm = human SENP7 inhibition, confirmed; shares compounds with SENP7 block; recombinant SENP7, Z-RLRGG-aminoluciferin luminescence, 40 min; inhibition, % at 12.5 µM; actives 69% (n = 6,200)
Casp3 SENP sel = inhibits human caspase-3 in SENP selectivity test. AID 488918. purified caspase-3, Z-DEVD-aminoluciferin luminescence, 60 min. shares compounds with SENP7 block. inhibition, % at 12.5 µM. actives 60% (n = 6,200);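 active means mean inhibition above about 50%, limit read from the data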
Target sequence (P42574 28-227 limits assumed): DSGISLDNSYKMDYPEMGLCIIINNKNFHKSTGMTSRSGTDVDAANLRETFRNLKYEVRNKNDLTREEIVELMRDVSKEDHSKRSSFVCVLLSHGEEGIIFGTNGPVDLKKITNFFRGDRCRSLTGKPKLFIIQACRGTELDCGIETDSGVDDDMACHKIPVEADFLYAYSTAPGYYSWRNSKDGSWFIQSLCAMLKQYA
Luc interf = interferes with luciferase luminescence in SENP counter-screen. actives 39% (n = 6,200). shares compounds with SENP7 block. AID 488919. inhibition, % at 12.5 µM. Pre-incubated SENP8/Z-RLRGG-aminoluciferin, luciferase luminescence interference;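 active means mean inhibition above about 50% when retested at one dose, limit read from the data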
Each line names hits and unclear results; the compound was inactive in the other large screens (follow-up assays come after a bar, where shown).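 How the source made its calls, unless noted: active means mean inhibition above about 50% in the one-dose retest (limit read from the data); inactive means the rest.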

COc1cccc(C(=O)Cn2c(=N)n(C)c3ccccc32)c1	SENP6 inh 64.2 | SENP8 confirm inactive | SENP6 conf inactive | SENP7 confirm inactive | Casp3 SENP sel inactive | Luc interf inactive
C/C(=N\NC(=O)c1cc(Br)ccc1O)c1cccs1	SENP6 inh 63 | SENP8 confirm inactive | SENP6 conf inactive | SENP7 confirm inactive | Casp3 SENP sel inactive | Luc interf inactive
O=S(=O)(Nc1cccc(Cl)c1)c1ccc2oc(=S)[nH]c2c1	none
COCCNC(=O)/C(C#N)=C/c1ccc(O)cc1	SENP7 block 82, SENP8 block-1 77, SENP6 inh 92 | SENP8 confirm inactive | SENP6 conf 79 | SENP7 confirm 96 | Casp3 SENP sel 83 | Luc interf 80
CCOC(=O)c1c(NC(=O)CSc2ncccn2)sc(C(=O)NC)c1C	none
O=C(COc1ccc2ccccc2c1)Nc1ccccc1C(=O)O	SENP6 inh 55 | SENP8 confirm 54 | SENP6 conf 51 | SENP7 confirm inactive | Casp3 SENP sel inactive | Luc interf inactive
N/C(=N\OC(=O)c1ccc(Cl)cc1Cl)c1ccccn1	SENP7 block 99.2, SENP8 block-1 96.2, SENP6 inh 98.6 | SENP8 confirm 97.4 | SENP6 conf 98.5 | SENP7 confirm 102.0 | Casp3 SENP sel 97.6 | Luc interf 94.8
CCC(C(=O)Nc1ccccc1Cl)n1nc(C)c2c(C)n(-c3ccccc3)nc2c1=O (centres undefined)	none
CC1CCC(C(C)C)C(OC(=O)Cn2c(-c3ccc(Cl)cc3)[n+](C)c3ccccc32)C1 (centres undefined)	none
CCOC(=O)/C(=C\c1ccc(OC(F)F)cc1)C1=Nn2c(nnc2-c2ccc(Cl)cc2)SC1	none (no result: SENP7 block, SENP8 block-1, UBC13 polyUb, SENP6 inh, Apaf-1 inh)
COc1cccc(-c2nc(-c3cccs3)no2)c1	SENP7 block 91.8, SENP8 block-1 82.9, SENP6 inh 90.0 | SENP8 confirm inactive | SENP6 conf 87.2 | SENP7 confirm 97.5 | Casp3 SENP sel 69.9 | Luc interf 62.4
O=C(Nc1ccc(SC(F)F)cc1)c1ccccc1F	SENP6 inh 50.0 | SENP8 confirm inactive | SENP6 conf inactive | SENP7 confirm 73.0 | Casp3 SENP sel inactive | Luc interf 62.9
Cc1nc2sc(-c3ccccc3)cc2c(=O)n1-n1cccc1	SENP6 inh 62 | SENP8 confirm inactive | SENP6 conf inactive | SENP7 confirm inactive | Casp3 SENP sel inactive | Luc interf inactive
c1ccc(-n2ncc3c(N4CCCCC4)ncnc32)cc1	SENP7 block 84, SENP8 block-1 85, SENP6 inh 84 | SENP8 confirm 86 | SENP6 conf 84 | SENP7 confirm 96 | Casp3 SENP sel 86 | Luc interf 84
Cc1ccc(N(CC(=O)N2CCCC2)S(C)(=O)=O)c(C)c1	none
COc1ccc2nc(-c3ccc(F)cc3)sc2c1	SENP7 block 97, SENP8 block-1 74, SENP6 inh 97 | SENP8 confirm 95 | SENP6 conf 97 | SENP7 confirm 101 | Casp3 SENP sel 95 | Luc interf 78
Cc1ccc(C(=O)Nc2ccsc2C(=O)O)cc1	SENP7 block 94, SENP8 block-1 92, SENP6 inh 94 | SENP8 confirm inactive | SENP6 conf 97 | SENP7 confirm 102 | Casp3 SENP sel 98 | Luc interf 96
CN(C)CCN(C)C1CN(C2CCCC2)S(=O)(=O)C1 (centres undefined)	none (no result: SENP7 block, SENP8 block-1, UBC13 polyUb, SENP6 inh, Apaf-1 inh)
Cn1c(SCc2ccc(F)cc2Cl)nc2ccccc2c1=O	none
O=C(COC(=O)Cc1ccccc1F)Nc1ccc(SC(F)F)cc1	none
CC1CN(c2ccc(C(=O)c3ccccc3C(=O)O)cc2[N+](=O)[O-])CC(C)O1 (centres undefined)	none
